This is a sample that favours compounds with a hit; in the whole collection about 2.6% have one here.
ABHD4 inh – inhibitors of mouse ABHD4. Q8VD66. purified mABHD4, FP-Rh probe fluorescence polarization. inhibition, % at 8.92 µM. actives 0.54% (n = 370,000). AID 720543;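 active means inhibition exceeding the mean over every tested compound plus 3 SD, cut at about 30% in these data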;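 further: 0% = plate median of compound wells and 100% = S159A mutant with DMSO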
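System: mouse ABHD4 enzyme, wild type / Medium: HEPES pH 7.0, NaCl, Pluronic buffer / Reagent: FP-Rh activity-based fluorescent probe / Control set: S159A mutant high control, sample median low control / Detection: fluorescence polarization with parallel and perpendicular emission, 525/598 nm / Schedule: 45 min + 60 min at 25 °C / Compound dosing: 8.92 µM, single dose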
SIAE primary – blocks human sialic acid acetylesterase | AID 1053197 | SIAE FP-Rh probe binding, fluorescence polarization | inhibition, % at 9.66 µM | actives 0.69% (n = 370,000);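 active means inhibition above a cutoff: mean of compounds within the control limits plus 3 SD of those, cut at about 17% in these data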;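 further: 0% = plate median of compound wells and 100% = probe without SIAE protein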
HTRA1 inh – blocks human HTRA1 serine peptidase. recombinant HTRA1, FP-rhodamine activity-based probe, fluorescence polarization. inhibition, % at 5.96 µM. actives 0.5% (n = 340,000). AID 504803; in the data active means inhibition above about 36%;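 further: 0% = enzyme with DMSO and 100% = wells lacking enzyme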
PRMT1 inh – PRMT1 (human) inhibition, primary screen | Q99873 | recombinant PRMT1, activity-based probe fluorescence polarization | inhibition, % at 2.79 µM | actives 1.3% (n = 370,000);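 active means inhibition above about 21% made by adding two undisclosed values, limit read from the data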
Target sequence (Q99873 whole entry, looked up): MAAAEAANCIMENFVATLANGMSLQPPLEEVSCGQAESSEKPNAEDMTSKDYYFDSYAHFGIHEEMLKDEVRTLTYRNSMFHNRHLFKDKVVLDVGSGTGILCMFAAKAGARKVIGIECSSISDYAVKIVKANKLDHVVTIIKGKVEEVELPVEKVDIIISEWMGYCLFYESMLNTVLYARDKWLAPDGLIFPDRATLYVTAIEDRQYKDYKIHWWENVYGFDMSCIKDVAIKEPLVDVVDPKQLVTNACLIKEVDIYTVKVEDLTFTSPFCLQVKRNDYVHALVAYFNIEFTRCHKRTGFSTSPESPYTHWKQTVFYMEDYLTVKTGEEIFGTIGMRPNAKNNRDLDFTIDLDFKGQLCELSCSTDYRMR
TCR-CD3 inh – inhibitors of human TCR-CD3 interaction; TAMRA-labeled TCR probe fluorescence, biochemical; inhibition, % at 9.4 µM; actives 0.37% (n = 360,000); in the data active means inhibition above about 19%;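 further: recombinant mutant TCR 2C K166C tagged with TAMRA read by polarization; 0% = receptor in buffer alone and 100% = receptor with positive control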
mABHD4 conf – confirmation of mouse ABHD4 inhibitors; actives 55% (n = 1,800); inhibition, % at 8.92 µM; AID 720658; purified mABHD4, FP-Rh probe fluorescence polarization; shares compounds with ABHD4 inh;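 active means mean inhibition across replicates above the hit cutoff set in the primary screen, cut at about 30% in these data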;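 further: 0% = wild-type ABHD4 with DMSO and 100% = catalytically dead S159A mutant with DMSO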
Active calls of the source: *; · = no result given.

SMILES	ABHD4 inh	SIAE primary	HTRA1 inh	PRMT1 inh	TCR-CD3 inh	mABHD4 conf
COc1cccc(C(C(=O)NC2CCCC2)N2CCN(c3cc(C)ccc3C)CC2)c1OC (stereo unspecified)	48*	2	·	3	1	6
CC(C)c1ccc(Nc2ccc(C(=O)O)cc2[N+](=O)[O-])cc1	61*	13	-1	0	3	69*
CCc1ccc(NC(=O)NNC(=O)c2cc3ccccc3cc2O)cc1	6	2	16	-3	18	·
CC1CN(C(=O)C(C)OC(=O)c2ccc3ncsc3c2)CC(C)O1 (stereo unspecified)	-6	-4	3	8	-7	·
O=C(NCc1ccccc1)c1sc(=S)n2c1[nH]c(=O)c1ccccc12	32*	-17	10	3	3	42*
COc1ccccc1OCCNC(=O)c1ccc2c(c1)OCCO2	31*	3	2	4	-2	-2
O=C(O)c1ccc(Nc2ccc(Cl)c(Cl)c2)c([N+](=O)[O-])c1	44*	10	-6	4	-4	62*
O=C(CSC1=NNC(c2ccccn2)S1)Nc1ccc(C(F)(F)F)cc1 (stereo unspecified)	39*	-3	20	24*	1	-9
O=C1CCCN1c1ccc(S(=O)(=O)N2CCCCC2)cc1[N+](=O)[O-]	3	-6	3	0	0	·
COc1ccc(C(=O)NCC(=O)OCC(=O)NC2CCCCCC2)cc1	4	2	0	2	-5	·
COc1ccc(CCNC(=O)CCOc2ccc(C(C)(C)C)cc2)cc1OC	-4	1	2	-2	7	·
O=c1[nH]nnc2c1cnn2-c1ccccc1	0	-3	1	-2	-1	·
CN(C(=S)Nc1cccnc1)c1ccc(O)cc1	47*	12	22	33*	15	7
Cc1ccc([C@@H]2C[C@H]3[C@@H](CN2S(=O)(=O)c2ccc(Cl)cc2)C(=O)C[C@@H](c2ccc(Cl)cc2)N3S(=O)(=O)c2ccccc2C)cc1	-3	-28	-24	-2	-1	·
O=C(N/N=C/c1ccc(O)c(O)c1O)/C(=C/c1ccc([N+](=O)[O-])cc1)NC(=O)c1ccccc1	57*	12	63*	24*	18	67*
O=C(O)c1cc(N/N=C2/CC(c3ccccc3)Oc3ccccc32)ccc1Cl (stereo unspecified)	32*	7	4	6	0	72*
CC(=O)N1CC=C2C(C#N)=C(N)C(C#N)(C#N)C(CCc3ccccc3)C2C1 (stereo unspecified)	6	3	4	6	7	·
CC(C)c1ccc(N(C(=O)c2csnn2)C(C(=O)NC2CCCC2)c2cccnc2)cc1 (stereo unspecified)	7	2	3	1	-6	·
COc1ccc(/C=N/NC(=O)c2nn(-c3ccc(Cl)cc3)c(=O)c3c(N)scc23)cc1	30*	11	22	24*	-1	17
CC(C)CN1C(=O)C[C@]2(C(=O)N(C)c3ccc(NC(=O)c4cc(F)ccc4F)cc32)C1c1ccccc1 (stereo partly specified)	2	-3	·	-1	·	·
CCCC1OC23CCCCC2C(C#N)(C(=N)O3)C1(C#N)C#N (stereo unspecified)	10	9	12	0	8	·
Cc1cccc(Cl)c1NC(=O)NCCCN1CCOCC1	3	0	·	3	4	·
COc1ccc2ccccc2c1/C=N\NC(=O)c1cccnc1	-5	-12	·	0	1	·
O=C(NC1CCCCC1)c1sc(N2CCOCC2)nc1-c1ccccc1	-4	1	-1	0	6	·
CCCCOc1ccc(N2C(=O)CC(NCc3ccncc3)C2=O)cc1 (stereo unspecified)	-13	-1	5	15	-5	·
SMILES	ABHD4 inh	SIAE primary	HTRA1 inh	PRMT1 inh	TCR-CD3 inh	mABHD4 conf
CCCCn1c(N)c(Br)c(=O)[nH]c1=O	0	4	-3	8	0	·
CCCCOc1cccc(OCC(=O)Nc2nc3ccccc3[nH]2)c1	43*	-3	-7	1	2	26
O=C(OCc1cn([C@@H]2C[C@H](c3ccccc3)N(Cc3cccs3)C[C@H]2O)nn1)c1ccccc1	2	-5	1	-2	8	·
CC(C)COc1ccc(C(=S)N2CCCC2)cc1	2	4	-2	-1	3	·
O=C(O)c1cc(O)c2c(c1)C(=O)c1cc(O)cc(O)c1C2=O	61*	-10	15	12	-3	42*
COc1cc(C2NC(=O)CCC2[N+](=O)[O-])c(OC)cc1Br (stereo unspecified)	-5	3	-5	5	6	·
Cc1cc2nc3c(=O)n(CCc4ccccc4)c(=O)[nH]c3nc2cc1N	55*	10	35	109*	3	20
COc1ccc(N(C(C)=O)c2nc3ccccc3[nH]2)cc1	-3	1	6	-3	-16	·
Nc1[nH]c(C(=O)c2ccccc2)c(-c2ccc(Cl)c(F)c2)c1C(=O)NCCc1c[nH]c2ccccc12	40*	16	·	2	1	43*
CCCCCCSc1cc(-c2nc3cnccn3c2NCCCC)ccc1OC	·	·	-6	·	·	·
O=C(Nc1c(F)c(F)c(F)c(F)c1F)OC[C@@H]1CSCCS(=O)(=O)N1	-1	-3	·	-2	-2	·
COc1ccccc1CCNC(=O)c1ccc(Br)s1	118*	-2	-12	-1	-1	-12
CCOC(=O)c1c(CSc2ccccc2)n(C)c2cc(Br)c(O)c(CN(C)C)c12	39*	8	-6	1	3	9
CC1CN(C(=O)COC(=O)/C=C/c2cccc([N+](=O)[O-])c2)CC(C)O1 (stereo unspecified)	-10	2	9	7	-4	·
CC1=C(C#N)C(=O)OC(C)(C)C1	30*	4	13	20	8	10
O=C(O)CC/C(=C\c1ccc(N2CCCC2)c([N+](=O)[O-])c1)c1nc2ccccc2s1	46*	-14	10	12	-8	51*
CCc1ccc2[nH]c(O)c(N=NC3=NC(=O)CS3)c2c1	31*	-1	11	7	0	41*
COC(=O)CC1C(=O)NCCN1C(=O)c1ccc2oc(C(C)C)nc2c1 (stereo unspecified)	-1	-5	3	0	7	·
CNC(=O)c1ccc(-c2sc3nc(N4CCOCC4)c4c(c3c2N)CC(C)(C)OC4)o1	6	4	2	-2	1	·
CSc1ccc(Cl)c(C(=O)NNC(=O)c2cccs2)c1	5	3	2	1	-1	·
O=C(C1CCCN(Cc2ccc([N+](=O)[O-])cc2)C1)N1CCCCC1 (stereo unspecified)	12	0	2	3	-6	·
O=[N+]([O-])c1c(Nc2ccccc2O)ccc2nonc12	0	-1	-1	-5	-4	·
Nc1ccc(Br)c2cccnc12	40*	4	20	6	6	16
